Reference: ChEMBL document CHEMBL3259774, “Antimycobacterial activity of chiral aminoalcohols with camphane scaffold” (Eur J Med Chem, 2014)
Values after ≈ are worked out from the molar mass of the structure shown. Structures can show the parent of a compound that is named as a salt.

How the values were obtained:
[1] = tested on: Mycobacterium tuberculosis; assay: Antimycobacterial activity against Mycobacterium tuberculosis H37Rv assessed as growth inhibition after 45 days; assay type: functional
Outline: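 Canetti proportion method on Löwenstein–Jensen egg medium. Each compound was added as a sterile DMSO suspension/solution before coagulation (30 min at 85 °C) and tested at five concentrations. Tubes were inoculated with 10⁵ cells/ml and incubated 45 days at 37 °C. Colony counts were expressed as percent of drug-free control. MIC is the lowest concentration giving complete inhibition (0% growth).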

HEK-293T = assay: Cytotoxicity against HEK293T cells after 72 hrs by MTT assay; assay type: cell-based; conditions: Homo sapiens
Outline: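 HEK 293T cells grown in RPMI-1640 with 10% heat-inactivated foetal calf serum and 2 mM L-glutamine, 37 °C, 5% CO2. Cells seeded at […] cells/ml, grown 24 h, then exposed 72 h to compounds serially diluted from fresh DMSO stocks (final DMSO ≤0.5%), ≥8 wells per concentration. MTT added for 4 h at 37 °C, formazan dissolved in 5% HCOOH/2-propanol, read at 580 nm. Survival expressed as % of untreated control; IC50 from sigmoidal curve fit.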

Row | SMILES | MIC [1] | IC50 (HEK-293T)
1 | CC1(C)[C@@H]2CC[C@@]1([C@@H](O)CN1CCCC1)C(=O)C2 | 19.9 µM (≈ 5 µg/mL) | 
2 | CC1(C)[C@@H]2CC[C@@]1([C@@H](O)CN1CCN(c3ccccc3)CC1)C(=O)C2 | 14.6 µM (≈ 5 µg/mL) | 
3 | CC1(C)[C@@H]2CC[C@@]1([C@H](O)CN1CCCCC1)C(=O)C2 | 18.8 µM (≈ 5 µg/mL) | 
4 | CC1(C)[C@@H]2CC[C@@]1([C@H](O)CN1CCOCC1)C(=O)C2 | 18.7 µM (≈ 5 µg/mL) | 
5 | CC1(C)[C@@H]2CC[C@@]1([C@H](O)CN1CCN(c3ccccc3)CC1)C(=O)C2 | 14.6 µM (≈ 5 µg/mL) | 
6 | CC(C)N(C[C@H](O)[C@]12CC[C@H](CC1=O)C2(C)C)C(C)C | 0.37 µM (≈ 0.104 µg/mL) | 166 µM
7 | CC1(C)[C@@H]2CC[C@@]1([C@@H](O)CN1CCN(c3ccc(Cl)cc3)CC1)C(=O)C2 | 7.96 µM (≈ 3 µg/mL) | 8.6 µM
8 | CC1(C)[C@@H]2CC[C@@]1([C@H](O)CN1CCN(c3ccc(Cl)cc3)CC1)C(=O)C2 | 0.27 µM (≈ 0.102 µg/mL) | 9.2 µM
9 | CC1(C)[C@@H]2CC[C@@]1([C@H](O)CN1CCSCC1)C(=O)C2 | 17.6 µM (≈ 5 µg/mL) | 
10 | CC1(C)[C@@H]2CC[C@@]1([C@@H](O)CN1CCN(c3ccccc3F)CC1)C(=O)C2 | 0.28 µM (≈ 0.101 µg/mL) | 129 µM
11 | CC1(C)[C@@H]2CC[C@@]1([C@@H](O)CN1CCSCC1)C(=O)C2 | 17.6 µM (≈ 5 µg/mL) | 
12 | CC1(C)[C@@H]2CC[C@@]1([C@@H](O)CN1CCOCC1)C(=O)C2 | 0.37 µM (≈ 0.0989 µg/mL) | > 200 µM
13 | CC1(C)[C@@H]2CC[C@@]1([C@H](O)CN1CCN(c3ccccc3F)CC1)C(=O)C2 | 0.28 µM (≈ 0.101 µg/mL) | 120 µM
14 | CC1(C)[C@@H]2CC[C@@]1([C@H](O)CN1CCN(c3ccc(F)cc3)CC1)C(=O)C2 | 0.28 µM (≈ 0.101 µg/mL) | 65.1 µM
15 | CN1CCN(C[C@@H](O)[C@]23CC[C@H](CC2=O)C3(C)C)CC1 | 17.8 µM (≈ 5 µg/mL) | 
16 | CC1(C)[C@@H]2CC[C@@]1([C@@H](O)CN1CCCCC1)C(=O)C2 | 0.38 µM (≈ 0.101 µg/mL) | 143 µM
17 | CC[C@@H](CO)NCCN[C@@H](CC)CO [ETHAMBUTOL HYDROCHLORIDE] | 7.22 µM | 
18 | CC(C)N(C[C@@H](O)[C@]12CC[C@H](CC1=O)C2(C)C)C(C)C | 10.7 µM (≈ 3 µg/mL) | 
19 | CC1CCN(C[C@@H](O)[C@]23CC[C@H](CC2=O)C3(C)C)CC1 | 0.36 µM (≈ 0.101 µg/mL) | 169 µM
20 | CN1CCN(C[C@H](O)[C@]23CC[C@H](CC2=O)C3(C)C)CC1 | 17.8 µM (≈ 5 µg/mL) | 
21 | CC1CCN(C[C@H](O)[C@]23CC[C@H](CC2=O)C3(C)C)CC1 | 0.72 µM (≈ 0.201 µg/mL) | 158 µM
22 | CC1(C)[C@@H]2CC[C@@]1([C@@H](O)CN1CCN(c3ccc(F)cc3)CC1)C(=O)C2 | 0.28 µM (≈ 0.101 µg/mL) | 82.2 µM
